This is an account of results in article PMC5771863 (Anesthesiology, 2018).

Holding throughout (assay type): cell-based
Experiment [1] concerns the target T1, α1β3V290Cγ2L GABAA receptors (Homo sapiens, UniProt P14867+P28472, V315C).
Experiment [2] concerns the target wild-type α1β3γ2L GABAA receptors (Homo sapiens, UniProt P14867+P28472). The following applies: […] ETO, 5 μM PRO, […] ALX (2 x EC50 tadpole LoRR).
Experiment [3] deals with T2, α1β3F293Cγ2L GABAA receptors (Homo sapiens, UniProt P14867+P28472, F318C). Description: Substituted cysteine modification-protection. The following applies: pCMBS + maximal GABA, initial concentrations, 10 μM ALX.
The target in experiment [4] is T3, α1β3L297Cγ2L GABAA receptors (Homo sapiens, UniProt P14867+P28472, L322C). Put plainly: Substituted cysteine modification-protection. The following applies: pCMBS + maximal GABA.
Experiment [5] concerns the target T4, α1β3F301Cγ2L GABAA receptors (Homo sapiens, UniProt P14867+P28472, F326C). Description: Substituted cysteine modification-protection. To be noted: pCMBS + maximal GABA, 10 to 20 μM ALX, 10 to 20 μM ETO.
The target in experiment [6] is α1T237Cβ3γ2L GABAA receptors (Homo sapiens, UniProt P14867+P28472, T264C). Put plainly: Substituted cysteine modification-protection. The following applies: 10 μM ALX, 10 μM ETO.
The target in experiment [7] is GABAA receptors with α1Q242C mutation (Homo sapiens, UniProt P14867+P28472, Q269C). Description: Receptor sensitivity to anesthetics. To be noted: authors' unpublished data.
Experiment [8] concerns the target α1β3γ2L GABAA receptors (wild-type) (Homo sapiens, UniProt P14867+P28472). Put plainly: Functional effect of pCMBS exposure.
Experiment [9] concerns the target α1β3T262Cγ2L GABAA receptors (Homo sapiens, UniProt P14867+P28472, T287C). Put plainly: Functional effect of pCMBS exposure.
The target in experiment [10] is α1β3T266Cγ2L GABAA receptors (Homo sapiens, UniProt P14867+P28472, T291C). Put plainly: Functional effect of pCMBS exposure.
The target in experiment [11] is α1β3M283Cγ2L GABAA receptors (Homo sapiens, UniProt P14867+P28472, M308C). Description: Functional effect of pCMBS exposure.
The target in experiment [12] is α1β3M286Cγ2L GABAA receptors (Homo sapiens, UniProt P14867+P28472, M311C). Description: Functional effect of pCMBS exposure.
In experiment [13] the target is α1β3G287Cγ2L GABAA receptors (Homo sapiens, UniProt P14867+P28472, G312C). Put plainly: Functional effect of pCMBS exposure.
Experiment [14] concerns the target α1β3F289Cγ2L GABAA receptors (Homo sapiens, UniProt P14867+P28472, F314C). Put plainly: Functional effect of pCMBS exposure.
In experiment [15] the target is T1, α1β3V290Cγ2L GABAA receptors. Description: Functional effect of pCMBS exposure.
For experiment [16], the target named is T2, α1β3F293Cγ2L GABAA receptors. Put plainly: Functional effect of pCMBS exposure.
Experiment [17] concerns the target T3, α1β3L297Cγ2L GABAA receptors. Description: Functional effect of pCMBS exposure.
The target in experiment [18] is α1β3E298Cγ2L GABAA receptors (Homo sapiens, UniProt P14867+P28472, E323C). Put plainly: Functional effect of pCMBS exposure.
Experiment [19] addresses T4, α1β3F301Cγ2L GABAA receptors. Put plainly: Functional effect of pCMBS exposure.
Experiment [20] concerns the target T2, α1β3F293Cγ2L GABAA receptors. The following applies: control modification conditions.
In experiment [21] the target is β3 subunits with Y284C mutations co-expressed with α1 and γ2L (Homo sapiens, UniProt P14867+P28472, Y309C). Description: GABA-activated currents, two-electrode voltage clamp in Xenopus oocytes. To be noted: β3Y284C co-expressed with α1 and γ2L in Xenopus oocytes. Summed up: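 Human α1 and γ2L were co-expressed with mutant β3 from mRNA (1:1:5, ~50 ng per oocyte) over 48 to 72 hours at 17 °C in ND96. […] A current of ≥ 0.5 μA was required for further experiments.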
For orientation: In two-electrode clamp one electrode senses voltage and the other passes current.

Setting [22] is: low concentrations of anesthetics.

T2 sequence (P14867 28-456): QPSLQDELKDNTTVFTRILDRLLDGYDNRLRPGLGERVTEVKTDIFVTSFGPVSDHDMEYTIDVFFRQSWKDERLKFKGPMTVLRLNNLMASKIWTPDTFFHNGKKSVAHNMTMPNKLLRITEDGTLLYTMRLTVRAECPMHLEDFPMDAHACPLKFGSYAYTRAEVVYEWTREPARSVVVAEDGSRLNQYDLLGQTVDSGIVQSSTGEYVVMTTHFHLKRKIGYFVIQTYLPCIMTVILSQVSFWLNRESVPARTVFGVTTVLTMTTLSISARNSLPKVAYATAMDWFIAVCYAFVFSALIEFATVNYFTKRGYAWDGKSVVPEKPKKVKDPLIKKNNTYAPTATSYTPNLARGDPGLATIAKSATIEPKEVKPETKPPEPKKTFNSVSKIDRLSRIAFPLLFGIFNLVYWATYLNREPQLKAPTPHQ
T2 sequence (P28472 26-473 F318C): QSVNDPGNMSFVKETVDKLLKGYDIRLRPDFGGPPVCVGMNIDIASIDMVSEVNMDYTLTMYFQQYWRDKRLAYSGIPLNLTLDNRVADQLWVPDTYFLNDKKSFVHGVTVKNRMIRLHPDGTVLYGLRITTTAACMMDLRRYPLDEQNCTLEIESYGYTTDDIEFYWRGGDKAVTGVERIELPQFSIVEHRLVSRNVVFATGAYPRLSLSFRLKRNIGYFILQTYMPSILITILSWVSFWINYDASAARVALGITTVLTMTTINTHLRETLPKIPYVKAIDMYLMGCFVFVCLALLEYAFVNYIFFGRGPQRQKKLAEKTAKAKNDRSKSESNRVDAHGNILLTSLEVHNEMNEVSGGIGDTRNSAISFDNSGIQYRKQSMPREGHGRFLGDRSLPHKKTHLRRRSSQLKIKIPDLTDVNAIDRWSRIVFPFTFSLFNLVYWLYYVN
T2 sequence (P18507 40-475 partner): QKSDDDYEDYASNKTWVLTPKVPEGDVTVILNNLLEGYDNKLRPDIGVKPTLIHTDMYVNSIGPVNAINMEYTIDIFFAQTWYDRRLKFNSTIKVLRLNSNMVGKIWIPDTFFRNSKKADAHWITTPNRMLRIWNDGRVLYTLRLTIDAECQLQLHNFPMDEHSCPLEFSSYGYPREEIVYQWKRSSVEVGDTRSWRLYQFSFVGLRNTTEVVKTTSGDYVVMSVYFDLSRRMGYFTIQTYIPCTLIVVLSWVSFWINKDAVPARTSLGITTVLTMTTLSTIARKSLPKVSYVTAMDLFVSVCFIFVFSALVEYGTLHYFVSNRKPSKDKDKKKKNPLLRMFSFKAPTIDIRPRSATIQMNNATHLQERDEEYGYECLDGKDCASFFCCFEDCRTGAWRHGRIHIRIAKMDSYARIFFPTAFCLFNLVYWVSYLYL
T3 sequence (P14867 28-456): as the sequence (P14867 28-456) above
T3 sequence (P28472 26-473 L322C): as the sequence (P28472 26-473 F318C) above, with C293F, L297C counted along it
T3 sequence (P18507 40-475 partner): as the sequence (P18507 40-475 partner) above
Chain of α1β3γ2L GABAA receptors (wild-type) (P14867 28-456): as the sequence (P14867 28-456) above
Chain of α1β3γ2L GABAA receptors (wild-type) (P28472 26-473): as the sequence (P28472 26-473 F318C) above, with C293F counted along it
Chain of α1β3γ2L GABAA receptors (wild-type) (P18507 40-475 partner): as the sequence (P18507 40-475 partner) above

`C=CCC1(c2cccc(C3(C(F)(F)F)N=N3)c2)C(=O)NC(=O)N(C)C1=O` (stereo not drawn) [mTFD-MPAB, R-allyl-m-trifluoromethyl-mephobarbital]: the “effect on apparent rate of pCMBS modification” value (from here on “effect on apparent rate”) in experiment [1] was “unaffected”.

Consider `CC(C)c1cccc(C(C)C)c1O` [PRO, 2,6-diisopropylphenol], for which the “enhancement of gating of receptors activated with EC5 GABA” value in [2] was “similarly enhance”. For the same compound, the “effect on apparent rate” value in [3] was “accelerated”; in experiment [4] (setting [22]) it was “unaffected”.

As to `CCOC(=O)c1cncn1[C@H](C)c1ccccc1` [ETO, R-Etomidate], in experiment [2], the “enhancement of gating of receptors activated with EC5 GABA” value was “similarly enhance”. Further, the “effect on apparent rate” value was “accelerated” in [3]; “inhibition by ALX, but not ETO” in experiment [4] (50 μM ALX vs. 50 μM ETO); “unaffected” in [4] (setting [22]); “unaffected” in [5]. Besides, the “effect on pCMBS modification rates” value in [6] was “inhibited modification”. Also, in experiment [7], the “receptor sensitivity to anesthetic” value is given as “insensitivity to ALX, but not to ETO”.

In the case of `O=S(=O)([O-])c1cc[c]([Hg][Cl])cc1.[Na+]` [pCMBS, Para-chloromercuribenzenesulfonic acid sodium salt], the “Maximal Effect of pCMBS Modification (range)” value in experiment [8] and in [11] was “No effect” in each case. The “effect of pCMBS exposure on receptor function” value in [8] (pCMBS at 1 mM for 60 s) was “unaffected”. In addition, the “Maximal Effect of pCMBS Modification (range): Reduce max current” value in [9] is “Reduce max current (95–99%)”. Besides, the “effect of pCMBS exposure on activation by GABA” value in experiment [9] (low and high GABA) was “similarly reduced activation by both low and high GABA”. Further, the “Maximal Effect of pCMBS Modification (range): ↑ lo/hi GABA response” value in experiment [10] was “↑ lo/hi GABA response (10 to 13-fold)”; in [12], “↑ lo/hi GABA response (5.8 to 7.8-fold)”; in [13], “↑ lo/hi GABA response (2.3 to 3.5-fold)”; in [14] it was “↑ lo/hi GABA response (2.8 to 4.0-fold)”; in [15], “↑ lo/hi GABA response (2.3 to 3.1-fold)”; in experiment [16], “↑ lo/hi GABA response (2.6 to 4.3-fold)”. The “Maximal Effect of pCMBS Modification (range): ↑ lo/hi GABA response” value is given as “↑ lo/hi GABA response (5.5 to 7.2-fold)” in experiment [17], “↑ lo/hi GABA response (3.5 to 5.5-fold)” in [18] and “↑ lo/hi GABA response (3.8 to 4.9-fold)” in experiment [19].

In the case of `NCCCC(=O)O` [GABA, γ-Aminobutyric acid], in experiment [20], the “fraction of receptors activated by maximal GABA” value is given as “about 16%”. In addition, the GABA-activated currents entry in [21] is “No GABA-activated currents were detected”.
